Measurements taken from ChEMBL document CHEMBL3526127, “Absorption, elimination, and metabolism of CS-1036, a novel α-amylase inhibitor in rats and monkeys, and the relationship between gastrointestinal distribution and suppression of glucose absorption” (Drug Metab Dispos, 2013).

Experiments:
[1] = Drug excretion in F344 rat expired air at 1 mg/kg, po administered as single dose after 0 to 48 hrs by scintillation counting method; type: ADME, organism-based; design: dose 1 mg/kg, route oral; settings: in vivo
Summary of the method: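 Fasted F344 rats (152–156 g iv via tail vein; 154–159 g oral; n = 4) received [14C]-labelled drug at 1 mg/kg (41.9 µCi/kg). Animals were kept in metabolic cages; urine and feces were collected to 168 h, and expired CO2 was trapped in 2-aminoethanol/2-methoxyethanol (1:1) to 48 h. Samples were counted by liquid scintillation (feces homogenized). Results are % of dose, mean ± S.D.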

[2] = Drug excretion in bile duct cannulated F344 rat bile at 1 mg/kg, iv administered as single dose after 0 to 48 hrs by scintillation counting method; type: ADME, organism-based; design: dose 1 mg/kg, route intravenous; settings: in vivo
Summary of the method: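 Common bile duct was cannulated under diethyl ether in fasted F344 rats. After recovery, [14C]-labelled drug (1 mg/kg, 41.9 µCi/kg) was given iv via tail vein or by oral gavage (n = 4). Rats were held in Bollman cages and bile was collected at 4°C over 0–48 h intervals. Bile was counted by liquid scintillation; % of dose.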

Ileum = test: Drug distribution in F344 rat ileum at 1 mg/kg, po administered as single dose after 1 hr by scintillation counting method; type: ADME, organism-based; design: dose 1 mg/kg, route oral; settings: in vivo
Summary of the method: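 [14C]-labelled drug (1 mg/kg, 42.4 µCi/kg) was given orally to fasted F344 rats (148–168 g, n = 3). Contents of stomach, duodenum+jejunum, ileum and cecum were washed out with water at 0.5–8 h, homogenized, solubilized and counted by liquid scintillation. Results are % of dose, mean ± S.D.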

[3] = Drug metabolism in rat kidney […] S9 fractions at 0.42 uCi/ml assessed as metabolite formation in presence of NADPH after 1 hr at 37 degC by LC-MS/MS method; type: ADME, subcellular; settings: s9, 1 h
[4] = Drug metabolism in monkey kidney S9 fractions at 0.42 uCi/ml assessed as metabolite formation in presence of NADPH after 1 hr at 37 degC by LC-MS/MS method; type: ADME, tissue-based, Macaca mulatta; settings: rhesus monkey, s9, 1 h
[5] = Drug metabolism in anaerobic culture broth of F344 rat cecal content assessed as 1,4-dideoxy-1,4-imino-D-arabinitol formation at 63.5 uCi/ml after 24 hrs at 35 degC by LC-MS/MS method; type: ADME
Cynomolgus monkey = test: Total drug excretion in cynomolgus monkey at 3 mg/kg, po administered as single dose after 0 to 48 hrs by scintillation counting method; type: ADME, organism-based, Macaca fascicularis; design: dose 3 mg/kg, route oral; settings: in vivo
Summary of the method: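 Fasted male cynomolgus monkeys (n = 4) were dosed with 14C-labelled drug at 3 mg/kg, iv via saphenous vein (191 µCi/kg) or orally by stomach catheter (156.5 µCi/kg). Urine, feces and cage-wash water were collected to 336 h. Radioactivity was measured by liquid scintillation counting, with feces homogenized in water, and expressed as % of dose.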

[6] = Drug excretion in cynomolgus monkey feces at 3 mg/kg, po administered as single dose after 48 hrs by scintillation counting method; settings: in vivo
[7] = Cmax in cynomolgus monkey at 10 mg/kg, po administered as single dose by LC-MS/MS method; type: ADME, organism-based, Macaca fascicularis; design: dose 10 mg/kg, route oral; settings: in vivo
Summary of the method: (§1)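 Fasted male F344 rats (146–185 g) and cynomolgus monkeys (3.48–4.29 kg), n = 4 each, received a single oral dose; monkeys had 2-week washouts. Plasma sampled up to 48 h, stored at […], assayed by LC-MS/MS with a deuterated internal standard. Cmax taken from observed data by noncompartmental analysis; mean ± S.D. (n = 3 or 4).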

[8] = AUClast in cynomolgus monkey at 10 mg/kg, po administered as single dose by LC-MS/MS method; type: ADME, organism-based, Macaca fascicularis; design: time 0 - last, dose 10 mg/kg, route oral; settings: plasma
Summary of the method: (§2)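 Fasted male F344 rats (146–185 g) or male cynomolgus monkeys (3.48–4.29 kg), n = 4 per dose, given single iv or oral dose of 0.3, 1.0, 3.0 or 10.0 mg/kg; monkeys dosed with 2-week washouts. Blood sampled to 48 h; plasma stored frozen. LC-MS/MS with deuterated internal standard. Noncompartmental analysis: AUClast by trapezoidal rule; AUC0–inf = AUClast + Ctz/terminal rate constant; mean ± S.D.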

[9] = AUClast in F344 rat at 3 mg/kg, iv administered as single dose by LC-MS/MS method; type: ADME, organism-based; design: time 0 - last, dose 3 mg/kg, route intravenous; settings: plasma; summary of the method: as §2
[10] = AUClast in cynomolgus monkey at 3 mg/kg, iv administered as single dose by LC-MS/MS method; type: ADME, organism-based, Macaca fascicularis; design: time 0 - last, dose 3 mg/kg, route intravenous; settings: plasma; summary of the method: as §2
[11] = Cmax in F344 rat at 10 mg/kg, po administered as single dose by LC-MS/MS method; type: ADME, organism-based; design: dose 10 mg/kg, route oral; settings: in vivo
[12] = Cmax in F344 rat at 0.3 mg/kg, po administered as single dose by LC-MS/MS method; type: ADME, organism-based; design: dose 0.3 mg/kg, route oral; settings: in vivo; summary of the method: as §1
[13] = Tmax in cynomolgus monkey at 3 mg/kg, po administered as single dose by LC-MS/MS method; type: ADME, organism-based, Macaca fascicularis; design: dose 3 mg/kg, route oral; settings: in vivo
Summary of the method: (§3)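 Male F344 rats (146–185 g) and male cynomolgus monkeys (3.48–4.29 kg), n = 4 each, fasted overnight, received single iv or oral doses of 0.3, 1.0, 3.0 or 10.0 mg/kg. Monkeys had 2-week washouts between doses. Plasma was sampled to 48 h and assayed by LC-MS/MS with deuterated internal standard. Noncompartmental analysis: tmax observed; t1/2 by regression on ≥3 terminal log points; Vss = dose·AUMC/(AUC0–inf)²; Foral = oral/iv AUC0–inf at the same dose.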

[14] = AUC (0 to infinity) in cynomolgus monkey at 0.3 mg/kg, iv administered as single dose by LC-MS/MS method; type: ADME, organism-based, Macaca fascicularis; design: time infinity, dose 0.3 mg/kg, route intravenous; settings: plasma; summary of the method: as §2
[15] = AUC (0 to infinity) in cynomolgus monkey at 1 mg/kg, iv administered as single dose by LC-MS/MS method; type: ADME, organism-based, Macaca fascicularis; design: time infinity, dose 1 mg/kg, route intravenous; settings: plasma; summary of the method: as §2
[16] = AUC (0 to infinity) in cynomolgus monkey at 10 mg/kg, iv administered as single dose by LC-MS/MS method; type: ADME, organism-based, Macaca fascicularis; design: dose 10 mg/kg, route intravenous, time infinity; settings: plasma; summary of the method: as §2
[17] = Clearance in cynomolgus monkey at 3 mg/kg, iv administered as single dose by LC-MS/MS method; type: ADME, organism-based, Macaca fascicularis; design: dose 3 mg/kg, route intravenous; settings: in vivo
Summary of the method: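 Fasted male F344 rats (146–185 g) and male cynomolgus monkeys (3.48–4.29 kg), n = 4 each, received a single iv dose; monkeys had 2-week washouts between doses. Blood was sampled up to 48 h and plasma stored at […]. Plasma parent was quantified by LC-MS/MS with a deuterated internal standard. CL = dose/AUC0–inf by noncompartmental analysis; mean ± S.D.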

[18] = Tmax in F344 rat at 10 mg/kg, po administered as single dose by LC-MS/MS method; type: ADME, organism-based; design: dose 10 mg/kg, route oral; settings: in vivo; summary of the method: as §3
[19] = AUC (0 to infinity) in cynomolgus monkey at 3 mg/kg, po administered as single dose by LC-MS/MS method; type: ADME, organism-based, Macaca fascicularis; design: dose 3 mg/kg, route oral, time infinity; settings: plasma; summary of the method: as §2
[20] = AUC (0 to infinity) in F344 rat at 0.3 mg/kg, iv administered as single dose by LC-MS/MS method; type: ADME, organism-based; design: time infinity, dose 0.3 mg/kg, route intravenous; settings: plasma; summary of the method: as §2
[21] = AUC (0 to infinity) in F344 rat at 1 mg/kg, iv administered as single dose by LC-MS/MS method; type: ADME, organism-based; design: time infinity, dose 1 mg/kg, route intravenous; settings: plasma; summary of the method: as §2
[22] = AUC (0 to infinity) in F344 rat at 10 mg/kg, po administered as single dose by LC-MS/MS method; type: ADME, organism-based; design: time infinity, dose 10 mg/kg, route oral; settings: plasma; summary of the method: as §2
[23] = Half life in F344 rat at 10 mg/kg, po administered as single dose by LC-MS/MS method; type: ADME, organism-based; design: dose 10 mg/kg, route oral; settings: in vivo

C[C@H]1O[C@@H](O[C@H]2[C@H](O)[C@@H](O)[C@@H](O[14C@H]3[14C@H](O)[14CH2]N[14C@@H]3[14CH2]O)O[C@@H]2CO)[C@H](O)[C@@H](O)[C@@H]1O
Drug excretion [1]: 2.34%
Drug excretion [2]: 0.37%
Drug uptake (Ileum): 67.7%
Drug metabolism [3]: metabolite_not_detected
Drug metabolism [4]: metabolite_not_detected
Drug metabolism [5]: metabolite_detected
Drug excretion (Cynomolgus monkey): 83.8%
Drug excretion [6]: 48.7%

C[C@H]1O[C@@H](O[C@H]2[C@H](O)[C@@H](O)[C@@H](O[C@H]3[C@H](O)CN[C@@H]3CO)O[C@@H]2CO)[C@H](O)[C@@H](O)[C@@H]1O
Cmax [7]: 152 ng/mL
AUC(0-t) [8]: 869 ng·h/mL
AUC(0-t) [9]: 18700 ng·h/mL
AUC(0-t) [10]: 18100 ng·h/mL
Cmax [11]: 285 ng/mL
Cmax [12]: 16.2 ng/mL
Tmax [13]: 1.75 h
AUC(0-inf) [14]: 2010 ng·h/mL
AUC(0-inf) [15]: 5890 ng·h/mL
AUC(0-inf) [16]: 74500 ng·h/mL
clearance [17]: 2.75 mL/min/kg
Tmax [18]: 0.438 h
AUC(0-inf) [19]: 191 ng·h/mL
AUC(0-inf) [20]: 1870 ng·h/mL
AUC(0-inf) [21]: 4930 ng·h/mL
AUC(0-inf) [22]: 1080 ng·h/mL
half-life [23]: 18.3 h
